IC50 data for ten compounds are collected here from ChEMBL document CHEMBL4334473, “Structure-Based Molecular Networking for the Target Discovery of Oxahomoaporphine and 8-Oxohomoaporphine Alkaloids from Duguetia surinamensis” (J Nat Prod, 2019).

One assay deals with HL-60. Nature of the assay: Cytotoxicity against human HL60 cells assessed as cell growth inhibition after 72 hrs by alamar blue assay. Type of assay: functional, cell-based. To be noted: HL-60, 72 h. In outline: (§1)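 Tumour lines and MRC-5 fibroblasts obtained from ATCC, cultured per ATCC guidelines and confirmed mycoplasma-free by staining. Viability read by Alamar blue after 72 h exposure. IC50 in μM with 95% confidence interval by nonlinear regression, from at least three independent experiments run in duplicate. Doxorubicin served as positive control.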
(In general: Alamar Blue is a resazurin reagent that responds to reducing activity.)

For a further assay, the system named is HCT-116. The experiment in a line: Cytotoxicity against human HCT116 cells assessed as cell growth inhibition after 72 hrs by alamar blue assay. Type of assay: functional, cell-based. The conditions noted are these: HCT-116, 72 h. The method in brief:
as §1

In a further assay the test system is SF-295. Nature of the assay: Cytotoxicity against human SF295 cells assessed as inhibition of cell viability after 69 hrs by MTT assay. Type of assay: functional, cell-based. The conditions noted are these: SF-295, 69 h.
The subject of another assay is MDA-MB-435. The experiment in a line: Cytotoxicity against human MDA-MB-435 cells assessed as inhibition of cell viability after 69 hrs by MTT assay. Type of assay: functional, cell-based. To be noted: MDA-MB-435, 69 h. Background: Formazan colour is commonly taken as a measure of viable cells.
The test system of the next assay is HepG2. The experiment in a line: Cytotoxicity against human HepG2 cells assessed as cell growth inhibition after 72 hrs by alamar blue assay. Type of assay: functional, cell-based. To be noted: HepG2, 72 h. In outline: as §1
For another assay, the system named is MRC5. Nature of the assay: Cytotoxicity against human MRC5 cells assessed as cell growth inhibition after 72 hrs by alamar blue assay. Type of assay: cell-based. To be noted: MRC5, 72 h. The method in brief: as §1
The next assay has as its system MCF7. The experiment in a line: Cytotoxicity against human MCF7 cells assessed as cell growth inhibition after 72 hrs by alamar blue assay. Type of assay: functional, cell-based. The conditions noted are these: MCF7, 72 h. In outline: as §1
The subject of another assay is HCT-8. Nature of the assay: Cytotoxicity against human HCT8 cells assessed as inhibition of cell viability after 69 hrs by MTT assay. Type of assay: functional, cell-based. To be noted: HCT-8, 69 h.

Regarding `COc1cc2c(cc1OC)[C@H](O)[C@@H]1c3c(cc4c(c3-2)OCO4)CCN1C`, the IC50 was 4.8 µM in the assay with HL-60; > 10 µM in the assay on HCT-116; 1.4 µM in the assay with SF-295; 12.4 µM in the assay with MDA-MB-435; 5 µM with HepG2; > 10 µM in the assay with MRC5. Also, the IC50 in the assay on MCF7 was > 10 µM; in the assay with HCT-8 it was 1.4 µM.
On to `COC1=C[C@@]23CCN(C)[C@@H](Cc4cc(O)c(OC)cc42)C3=CC1=O`, for which the IC50 in the assay on HL-60, in the assay with HCT-116, in the assay with HepG2, in the assay with MRC5 and in the assay with MCF7 was > 10 µM in each case.
As for `COc1cc2c(cc1OC)[C@@H](O)[C@@H]1NCCc3cc4c(c-2c31)OCO4`, the IC50 in the assay on HL-60 is 2 µM; in the assay on HCT-116, 4 µM; in the assay on HepG2, 9.1 µM; in the assay on MRC5 it was > 10 µM; with MCF7, 10 µM.
Turning to `COc1ccc2c(c1)c(=O)cc1c3c(cc4c(c32)OCO4)CCN1C`, the IC50 in the assay with HL-60, in the assay on HCT-116, in the assay on HepG2, in the assay with MRC5 and in the assay with MCF7 was > 10 µM in each case.
`COc1cc2c(cc1OC)[C@H](O)[C@@H]1c3c(cc4c(c3-2)OCO4)CC[N+]1(C)[O-]` (stereo not given in full): the IC50 was 9.6 µM in the assay with HL-60; 9.2 µM with HCT-116; 1.6 µM with SF-295; 7.3 µM in the assay with MDA-MB-435; > 10 µM in the assay with HepG2; > 10 µM in the assay on MRC5. Also, the IC50 with MCF7 was > 10 µM; with HCT-8 it was 1.9 µM.
As to `COc1cc2c(=O)cc3c4c(cc5c(c4c2cc1OC)OCO5)CCN3C`, the IC50 in the assay on HL-60, in the assay with HCT-116, with HepG2, in the assay on MRC5 and in the assay on MCF7 was > 10 µM in each case.
Turning to `COc1ccc(OC)c(OC)c1` [1,2,4-TRIMETHOXYBENZENE], the IC50 in the assay with HL-60, with HCT-116, in the assay with HepG2, with MRC5 and with MCF7 was > 10 µM throughout.
With `COc1cc2c(cc1OC)-c1c3c(cc4c1[C@H](C2)N(C)CC4)OCO3` [DICENTRINE], the IC50 is 3.7 µM in the assay on HL-60; 8.8 µM in the assay on HCT-116; > 10 µM with HepG2; > 10 µM in the assay with MRC5; > 10 µM with MCF7.
Consider `COc1cc2c(cc1OC)-c1c3c(cc4ccnc(c14)C2=O)OCO3` [DICENTRINONE], for which the IC50 in the assay on HL-60, with HCT-116, in the assay on HepG2, in the assay with MRC5 and in the assay with MCF7 was > 10 µM each time.
In the case of `COc1cccc2c1C(=O)c1c(O)c3c(c(O)c1C2=O)C[C@@](O)(C(=O)CO)C[C@@H]3O[C@H]1C[C@H](N)[C@H](O)[C@H](C)O1` [DOXORUBICIN], the IC50 came out at 0.04 µM with HL-60, 0.3 µM in the assay on HCT-116, 0.04 µM in the assay with HepG2 and 2.4 µM in the assay with MRC5.

The term IC50 denotes the concentration at which inhibition is half-maximal.
